Data set [1] relates to Mus musculus. Nature of the data set: Narcotic antagonist activity in sc dosed mouse assessed as inhibition of oxymorphone-induced narcosis. It counts as functional. In short, it runs like this: (§1)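 Given subcutaneously as salts in aqueous solution, with doses expressed as free base. ED50 was derived by probit analysis of dose-response data using at least three dose levels and at least six animals per dose level.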

In data set [2] the test system is Mus musculus. Nature of the data set: Narcotic antagonist activity in sc dosed mouse assessed as inhibition of oxymorphone-induced straub tail response. It counts as functional. In short, it runs like this: as §1
Data set [3] concerns Mus musculus. Description: Toxicity in mouse assessed as tremor at 40 mg/kg, sc. Details: dose 40 mg/kg, route subcutaneous. It counts as organism-based. The conditions noted are these: in vivo. In short, it runs like this: (§2)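 Given subcutaneously as salts in aqueous solution, with dose expressed as free base.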
Data set [4] relates to Mus musculus. Nature of the data set: Toxicity in mouse assessed as convulsion at 80 mg/kg, sc. In kind it is organism-based. On the set-up: dose 80 mg/kg, route subcutaneous. The conditions noted are these: in vivo. In short, it runs like this:
as §2

For data set [5], the system named is Rattus norvegicus. Nature of the data set: Narcotic antagonist activity in sc dosed rat assessed as inhibition of morphine-induced analgesic activity by tail flick test. In kind it is functional. In short, it runs like this: as §1
In general terms: In hot-plate and tail-flick tests a longer latency is read as antinociception.

Data set [6] has as its system Mus musculus. Description: Analgesic activity in sc dosed mouse assessed as inhibition of phenylquinone-induced writhing. It counts as functional. In short, it runs like this:
as §1
In general terms: Writhing tests count abdominal constrictions after an irritant is injected.

Data set [7] deals with Mus musculus. Nature of the data set: Narcotic antagonist activity in mouse assessed as inhibition of oxymorphone-induced straub tail response at 40 mg/kg, sc. On the set-up: dose 40 mg/kg. It counts as functional, organism-based. In short, it runs like this: as §2
In data set [8] the test system is Mus musculus. Nature of the data set: Toxicity in mouse assessed as depression at 40 mg/kg, sc. In kind it is organism-based. The conditions noted are these: in vivo. On the set-up: dose 40 mg/kg, route subcutaneous. In short, it runs like this:
as §2

Data set [9] concerns Mus musculus. Nature of the data set: Analgesic activity in mouse assessed as inhibition of phenylquinone-induced writhing at 40 mg/kg, sc. It counts as functional, organism-based. Details: dose 40 mg/kg. In short, it runs like this:
as §2

For data set [10], the system named is Mus musculus. Description: Toxicity in mouse assessed as convulsion at 40 mg/kg, sc. It counts as organism-based. On the set-up: dose 40 mg/kg, route subcutaneous. As to conditions: in vivo. In short, it runs like this: as §2

The source made the active and inactive calls. The rule behind the calls is not given here.

For orientation: ED50 means the midpoint of the dose-response relation.

In the case of `C=CCN1C2CC3c4ccc(O)cc4C(CC)(C2)CC31` (stereo unspecified), the ED50 in [1] came out at 1 mg/kg; in [2], 8 mg/kg; in data set [5] it was 3.3 mg/kg; in data set [6], 20 mg/kg. In addition, the Activity result in data set [3] and in data set [4] was “Toxic” throughout.

Take `CN1CC[C@]23c4c5ccc(O)c4O[C@H]2[C@@H](O)C=C[C@H]3[C@H]1C5` [MORPHINE]: the ED50 in [6] was 0.26 mg/kg.

For the molecule `CCC12CC3CC(c4ccc(O)cc41)C(C2)N3C` (stereo unspecified), in data set [4], the Activity entry is “Toxic”. The inhibition result in [7] was “inactive”. Further, the ED50 in data set [6] amounted to 24.3 mg/kg.

Regarding `CCC12CC3CC(c4ccc(O)cc41)C(C2)N3CCC1CC1` (stereo unspecified), the ED50 in data set [2] and in [5] was over 20 mg/kg throughout. In addition, the Activity entry in data set [4] and in data set [8] was “Toxic” each time. Also, the inhibition entry in data set [9] was “Active”.

For `CC12CC3CC(c4ccc(O)cc41)C(C2)N3CC1CC1` (stereo unspecified), the median effective dose (ED50) in data set [1] amounted to 0.63 mg/kg; in [2], 0.96 mg/kg; in [5], 0.64 mg/kg. In data set [4], the Activity entry is listed as “Toxic”. Also, the inhibition entry in [9] was “Active”.

Take `CCC12CC3CC(c4ccc(O)cc41)C(C2)N3CC1CCC1` (stereo unspecified): the ED50 amounted to 5 mg/kg in data set [1], 15 mg/kg in data set [2] and 10 mg/kg in data set [5]. In addition, the Activity result in [4] and in data set [10] was “Toxic” in each case. Moreover, in data set [9], the inhibition result was “inactive”.

`C=CCN1CC[C@]23c4c5ccc(O)c4O[C@H]2[C@@H](O)C=C[C@H]3[C@H]1C5` [NALORPHINE]: the ED50 in data set [1] is 0.58 mg/kg; in [5] it was 0.38 mg/kg; in data set [6] it was 0.77 mg/kg.

Regarding `CN1C2CC3c4ccc(O)cc4C(C)(C2)CC31` (stereo unspecified), the Activity entry in data set [4] is listed as “Toxic”. In addition, the inhibition entry in data set [7] was “inactive”. Moreover, in data set [6], the ED50 came to 31.8 mg/kg.

Take `CC12CC3CC(c4ccc(O)cc41)C(C2)N3CC1CCC1` (stereo unspecified): the Activity result in data set [4] is on record as “Toxic”. The inhibition result in data set [7] and in [9] was “inactive” each time.

Regarding `CC12CC3CC(c4ccc(O)cc41)C(C2)N3CCC1CC1` (stereo unspecified), in [4], the Activity entry is on record as “Toxic”. Further, the inhibition result in data set [7] and in [9] was “inactive” throughout.

As to `CCC12CC3CC(c4ccc(O)cc41)C(C2)N3CC1CC1` (stereo unspecified), the ED50 in data set [1] was determined as 0.32 mg/kg; in data set [2], 2.24 mg/kg; in [5], 0.44 mg/kg. The Activity result in data set [4] is given as “Toxic”. The inhibition result in data set [9] is “Active”.

Regarding `CC12CC3CC(c4ccc(O)cc41)C(C2)N3` (stereo unspecified), the Activity entry in [4] was “Toxic”.

Turning to `CC(C)=CCN1CC[C@]2(C)c3cc(O)ccc3C[C@H]1[C@H]2C` [(+)-PENTAZOCINE], the ED50 amounted to 10.1 mg/kg in [1], 12 mg/kg in data set [2] and 3.7 mg/kg in [6].

As to `CCC12CC3CC(c4ccc(O)cc41)C(C2)N3` (stereo unspecified), the Activity result in data set [4] and in [10] was “Toxic” throughout. For the same molecule, the inhibition result in data set [7] is “inactive”. In addition, the ED50 in data set [6] was 12.9 mg/kg.

The record behind these values is ChEMBL document CHEMBL3272137, “Narcotic antagonists. Synthesis and evaluation of some subsituted 1,2,3,4,5,6-hexahydro-1,4:2,6-dimethano-3-benzazocines” (J Med Chem, 1977).
